The values below come from ChEMBL document CHEMBL1144020, “Development of prodrug 4-chloro-3-(5-methyl-3-{[4-(2-pyrrolidin-1-ylethoxy)phenyl]amino}-1,2,4-benzotriazin-7-yl)phenyl benzoate (TG100801): a topically administered therapeutic candidate in clinical trials for the treatment of age-related macular degeneration” (J Med Chem, 2008).

One may read the Cmax as the peak of the concentration-time curve. As usually defined, the IC50 is the concentration that inhibits the measured activity by half. As a reminder, the AUC(0-t) is the area under the concentration-time curve up to a stated or last time point. Usually inhibition in vivo stands for the percentage by which the read-out fell short of the control. By Tmax is commonly meant the time from dosing to the highest level. As usually defined, the half-life is the time in which the quantity being followed falls by half.

The nature of series [1]: Cmax in C57BL/6 mouse plasma at 137 nM instilled per eye. The format is ADME, organism-based. Details: dose 137 nM, route ophthalmic. The note with it: topical or ocular, 137 nM per eye. The method, boiled down: (§1)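 One 10 µL topical drop per eye (70 µg, 137 nmol; 0.7% w/v in 27% w/v PL90G aqueous formulation) to 20 male C57BL/6 mice. Composite sampling, N = 4 per time point at 0.5, 1, 3, 7 and 24 h. Cornea, retina and choroid/sclera eye cup were dissected and plasma taken at euthanasia. LC/MS/MS quantitation; Tmax and Cmax from measured levels; AUC by linear trapezoidal rule on mean data.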

The target of series [2] is Tyrosine-protein kinase Yes (Homo sapiens, UniProt P07947). In words: Inhibition of YES.
The target in series [3] is Proto-oncogene tyrosine-protein kinase Src (Homo sapiens, UniProt P12931). In words: Inhibition of Src.
Series [4] in a line: AUC (0 to 24 hrs) in C57BL/6 mouse retina at 137 nM instilled per eye. Details: time < 24 hr, dose 137 nM, route ophthalmic. The format is ADME, organism-based. Conditions: topical or ocular, 137 nM per eye. The essentials:
as §1

The nature of series [5]: Cmax in C57BL/6 mouse cornea at 137 nM instilled per eye. It counts as ADME, organism-based. The note with it: topical or ocular, 137 nM per eye. Details: dose 137 nM, route ophthalmic. The essentials:
as §1

Series [6] relates to Mus musculus. In words: Inhibition of FAK-Y861 phosphorylation in mouse at 5 mg/kg.
Series [7] can be described thus: Stability at 120 degC after 1 hr. The format is physicochemical. The method, boiled down: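 Prodrugs at 0.5% in 0.5% HPMC/5% dextrose, pH 6.7, in closed vials, autoclaved at 120 °C for 1 h. After cooling, percent remaining was assessed by reverse-phase HPLC with diode-array and ELSD detection.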
The nature of series [8]: Tmax in C57BL/6 mouse plasma at 137 nM instilled per eye. It counts as ADME, organism-based. The note with it: topical or ocular, 137 nM per eye. The essentials:
as §1

The nature of series [9]: Cmax in C57BL/6 mouse retina at 137 nM instilled per eye. Details: dose 137 nM, route ophthalmic. Conditions: topical or ocular, 137 nM per eye. The format is ADME, organism-based. The method, boiled down:
as §1

Series [10] concerns Mus musculus. In words: Reduction of VEGF-induced retinal leak in BALB/c mouse administered topically at 137 nM thrice a day. It counts as functional. Details: scale not given: the % may be the effect or the level left.
A short description of series [11]: Tmax in C57BL/6 mouse retina at 137 nM instilled per eye. The format is ADME, organism-based. The note with it: topical or ocular, 137 nM per eye. The method, boiled down:
as §1

A short description of series [12]: Cmax in C57BL/6 mouse choroid/sclera at 137 nM instilled per eye. The note with it: topical or ocular, 137 nM per eye. Details: dose 137 nM, route ophthalmic. The format is ADME, organism-based. The essentials:
as §1

The nature of series [13]: Half life in C57BL/6 mouse administered topically at 0.7% w/v thrice a day. The note with it: in vivo, topical or ocular. The format is ADME, organism-based.
Series [14] relates to Mus musculus. In words: Reduction of VEGF-induced retinal leak in BALB/c mouse administered topically at 137 nM q.d. Also noted: scale not given: the % may be the effect or the level left. The format is functional.
Series [15] is described as follows: Tmax in C57BL/6 mouse cornea at 137 nM instilled per eye. It counts as ADME, organism-based. Conditions: topical or ocular, 137 nM per eye. The method, boiled down:
as §1

Series [16] can be described thus: Antiproliferative activity against VEGF-stimulated human RMVEC cells after 48 hrs. It counts as functional, cell-based. The essentials:
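Human retinal microvascular endothelial cells (~1.5 × 10³/well) were made quiescent for ~48 h in growth-factor-free medium with 10% FBS. Cells were pretreated ~60 min with compound (5–0.00229 or 2–0.00195 µM) in medium with 10% FBS and 50 µg/mL heparin. VEGF 50 ng/mL was added for 48 h at 37 °C/5% CO₂. XTT read at 492/690 nm; IC50 by nonlinear regression.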

In series [17] the target is Vascular endothelial growth factor receptor 2 (Homo sapiens, UniProt P35968). The experiment in a line: Inhibition of VEGFR2.
The nature of series [18]: AUC (0 to 24 hrs) in C57BL/6 mouse cornea at 137 nM instilled per eye. Conditions: topical or ocular, 137 nM per eye. The format is ADME, organism-based. Details: dose 137 nM, time < 24 hr, route ophthalmic. The method, boiled down: as §1
Series [19] can be described thus: Tmax in C57BL/6 mouse choroid/sclera at 137 nM instilled per eye. It counts as ADME, organism-based. The note with it: topical or ocular, 137 nM per eye. The essentials: as §1
Series [20] is described as follows: AUC (0 to 24 hrs) in C57BL/6 mouse choroid/sclera at 137 nM instilled per eye. Also noted: time < 24 hr, dose 137 nM, route ophthalmic. The format is ADME, organism-based. The note with it: topical or ocular, 137 nM per eye. The essentials:
as §1

Sequence of Proto-oncogene tyrosine-protein kinase Src (P12931 2-536 limits assumed): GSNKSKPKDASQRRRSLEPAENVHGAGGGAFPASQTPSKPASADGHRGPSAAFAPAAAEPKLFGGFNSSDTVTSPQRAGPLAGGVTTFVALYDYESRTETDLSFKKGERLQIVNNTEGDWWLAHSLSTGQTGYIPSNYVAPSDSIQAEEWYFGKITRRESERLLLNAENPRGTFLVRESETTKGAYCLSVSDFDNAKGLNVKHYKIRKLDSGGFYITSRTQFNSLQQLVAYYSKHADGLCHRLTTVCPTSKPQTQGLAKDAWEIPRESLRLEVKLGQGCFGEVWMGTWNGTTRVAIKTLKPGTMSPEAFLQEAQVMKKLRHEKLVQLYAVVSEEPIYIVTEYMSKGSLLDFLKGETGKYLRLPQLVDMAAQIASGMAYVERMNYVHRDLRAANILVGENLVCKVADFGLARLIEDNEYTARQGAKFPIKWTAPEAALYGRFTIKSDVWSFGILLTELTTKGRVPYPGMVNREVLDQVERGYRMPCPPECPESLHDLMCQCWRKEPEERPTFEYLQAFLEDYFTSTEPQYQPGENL
Sequence of Vascular endothelial growth factor receptor 2 (P35968 whole entry): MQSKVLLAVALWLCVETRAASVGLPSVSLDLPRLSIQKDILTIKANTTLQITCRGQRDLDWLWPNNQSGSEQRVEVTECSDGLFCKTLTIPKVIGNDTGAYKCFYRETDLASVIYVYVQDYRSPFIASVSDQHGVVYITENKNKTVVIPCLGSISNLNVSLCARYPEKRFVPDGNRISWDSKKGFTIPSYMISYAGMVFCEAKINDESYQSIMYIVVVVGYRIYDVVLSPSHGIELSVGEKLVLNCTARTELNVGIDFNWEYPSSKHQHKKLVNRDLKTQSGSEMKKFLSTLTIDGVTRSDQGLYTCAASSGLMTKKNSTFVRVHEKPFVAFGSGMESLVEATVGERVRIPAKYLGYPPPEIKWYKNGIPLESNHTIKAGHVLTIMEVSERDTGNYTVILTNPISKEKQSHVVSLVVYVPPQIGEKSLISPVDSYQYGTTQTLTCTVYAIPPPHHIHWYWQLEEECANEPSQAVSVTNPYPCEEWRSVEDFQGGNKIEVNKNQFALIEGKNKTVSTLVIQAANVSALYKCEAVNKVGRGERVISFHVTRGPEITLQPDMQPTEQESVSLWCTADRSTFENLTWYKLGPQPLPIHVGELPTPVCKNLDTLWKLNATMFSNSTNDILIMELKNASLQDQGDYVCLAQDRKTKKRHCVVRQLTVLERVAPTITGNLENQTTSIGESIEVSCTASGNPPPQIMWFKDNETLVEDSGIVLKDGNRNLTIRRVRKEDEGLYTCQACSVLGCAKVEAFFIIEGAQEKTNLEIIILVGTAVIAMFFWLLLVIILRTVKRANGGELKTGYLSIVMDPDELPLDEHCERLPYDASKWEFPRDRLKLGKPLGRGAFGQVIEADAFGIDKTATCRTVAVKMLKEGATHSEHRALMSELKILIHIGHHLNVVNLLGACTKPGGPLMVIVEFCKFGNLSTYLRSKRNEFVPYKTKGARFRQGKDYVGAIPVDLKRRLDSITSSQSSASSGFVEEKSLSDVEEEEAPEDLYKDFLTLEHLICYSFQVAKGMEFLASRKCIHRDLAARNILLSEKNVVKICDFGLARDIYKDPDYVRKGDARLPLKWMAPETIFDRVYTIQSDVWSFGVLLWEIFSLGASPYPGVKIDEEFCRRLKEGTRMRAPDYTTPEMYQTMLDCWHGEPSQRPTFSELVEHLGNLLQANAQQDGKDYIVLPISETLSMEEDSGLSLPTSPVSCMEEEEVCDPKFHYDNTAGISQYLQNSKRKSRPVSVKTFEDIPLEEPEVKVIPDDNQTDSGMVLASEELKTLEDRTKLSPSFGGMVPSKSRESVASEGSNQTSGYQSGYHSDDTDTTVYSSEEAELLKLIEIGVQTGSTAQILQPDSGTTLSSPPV
Sequence of Tyrosine-protein kinase Yes (P07947 whole entry): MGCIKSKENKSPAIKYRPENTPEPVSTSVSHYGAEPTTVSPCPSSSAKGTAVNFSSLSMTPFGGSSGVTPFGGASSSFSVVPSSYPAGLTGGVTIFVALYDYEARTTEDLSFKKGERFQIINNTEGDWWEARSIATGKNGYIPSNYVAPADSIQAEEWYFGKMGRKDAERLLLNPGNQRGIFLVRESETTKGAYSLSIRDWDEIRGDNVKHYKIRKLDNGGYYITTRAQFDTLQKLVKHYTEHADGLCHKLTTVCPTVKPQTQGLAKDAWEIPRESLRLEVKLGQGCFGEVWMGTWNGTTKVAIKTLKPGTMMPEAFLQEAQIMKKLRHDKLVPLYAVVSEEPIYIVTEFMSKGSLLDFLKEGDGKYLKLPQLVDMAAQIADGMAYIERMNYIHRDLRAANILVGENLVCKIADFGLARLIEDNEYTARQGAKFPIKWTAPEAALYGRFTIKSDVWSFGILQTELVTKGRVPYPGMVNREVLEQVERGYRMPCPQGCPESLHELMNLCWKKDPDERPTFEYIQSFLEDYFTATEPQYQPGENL

On to `Cc1cc(-c2cc(O)ccc2Cl)cc2nnc(Nc3ccc(OCCN4CCCC4)cc3)nc12`, for which the Cmax at 0.137 µM is 0.002 µM in series [1], 64 µM in series [5], 3.6 µM in series [9] and 23.4 µM in series [12]. The IC50 worked out at 0.3 nM in series [2], 1.8 nM in [3], 610 nM in [16] and 2.2 nM in series [17]. Further, the figures for the AUC(0-t) at 24 h, 0.137 µM in [4], in [18] and in series [20] were 3.2 µg·h/mL, 560 µg·h/mL and 240 µg·h/mL, respectively. This compound also showed an inhibition in vivo at 5 mg/kg with Mus musculus [6] greater than 90%. Also, in series [7] (1 h), the Stability entry is “Stable”. Also, the Tmax at 0.137 µM in series [8] worked out at 360 min; in series [11], 30 min; in series [15] it was 30 min; in [19], 30 min. For the same compound, the Activity in the series with Mus musculus [10] turned out to be 85%; with Mus musculus [14], 60%. In [13], this compound gave a half-life of 30 min.

On to `Cc1ccc(C(=O)Oc2ccc(Cl)c(-c3cc(C)c4nc(Nc5ccc(OCCN6CCCC6)cc5)nnc4c3)c2)cc1`, for which, in series [7] (read-out: Stability), the remaining at 1 h was greater than 90%.
